# Measurements taken from ChEMBL document CHEMBL4819122, “Novel 4-(piperazin-1-yl)quinolin-2(1H)-one bearing thiazoles with antiproliferative activity through VEGFR-2-TK inhibition” (Bioorg Med Chem, 2021).
# Active and inactive are the calls of the source. No cut-off for these calls is given here.
# Key:
# EKVX = experiment: Cytotoxicity against human EKVX assessed as growth inhibition at 10 uM by NCI protocol relative to control; format: functional; conditions: read-out: GI
# Method in brief: (§1)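 Run by NCI as a single-dose screen at 10 μM across the sixty-cell-line panel, which covers nine human tumour tissue types. The read-out is percent growth inhibition of treated cells relative to untreated cells.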
# T47D [1] = experiment: Induction of cell cycle arrest in human T47D cells assessed as increase in accumulation at G0/G1 phase after 24 hrs by propidium iodide/Annexin V staining based FACScan flow cytometry(reference value: 52.59%); format: functional
# T47D [2] = experiment: Induction of apoptosis in human T47D cells assessed as necrotic cells after 24 hrs by Annexin V-FITC/propidium iodide staining based flow cytometric analysis (reference value: 1.74%); format: functional
# HCT-116 = experiment: Cytotoxicity against human HCT-116 assessed as growth inhibition at 10 uM by NCI protocol relative to control; format: functional; conditions: read-out: GI; method in brief: as §1
# T47D [3] = experiment: Cytotoxicity against human T47D cells assessed as reduction in cell viability after 3 hrs by MTT assay
# T47D [4] = experiment: Induction of apoptosis in human T47D cells assessed as early apoptotic cells after 24 hrs by Annexin V-FITC/propidium iodide staining based flow cytometric analysis (reference value: 0.66 %); format: functional
# HOP-92 = experiment: Cytotoxicity against human HOP-92 assessed as growth inhibition at 10 uM by NCI protocol relative to control; format: functional; conditions: read-out: GI; method in brief: as §1
# SF-539 = experiment: Cytotoxicity against human […] assessed as growth inhibition at 10 uM by NCI protocol relative to control; format: functional; conditions: read-out: GI; method in brief: as §1
# T47D [5] = experiment: Induction of apoptosis in human T47D cells assessed as total apoptotic cells after 24 hrs by Annexin V-FITC/propidium iodide staining based flow cytometric analysis (reference value: 2.61 %); format: functional
# SR = experiment: Cytotoxicity against human SR assessed as growth inhibition at 10 uM by NCI protocol relative to control; format: functional; conditions: read-out: GI
# Method in brief: (§2)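 Run by the NCI under its standard protocol: one dose of 10 μM against a sixty-line panel from nine human tumour tissues. Result given as percent growth inhibition of treated cells relative to untreated cells.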
# T47D [6] = experiment: Induction of cell cycle arrest in human T47D cells assessed as increase in accumulation at pre G1 phase after 24 hrs by propidium iodide/Annexin V staining based FACScan flow cytometry(reference value: 2.61%); format: functional
# UACC-62 = experiment: Cytotoxicity against human UACC-62 assessed as growth inhibition at 10 uM by NCI protocol relative to control; format: functional; conditions: read-out: GI; method in brief: as §2
# T47D [7] = experiment: Cytotoxicity against human T-47D assessed as growth inhibition at 10 uM by NCI protocol relative to control; format: functional; conditions: read-out: GI; method in brief: as §2
# MCF10 = experiment: Cytotoxicity against human MCF10 cells assessed as reduction in cell viability after 3 hrs by MTT assay; conditions: MCF10, 3 h
# UO-31 = experiment: Cytotoxicity against human UO31 assessed as growth inhibition at 10 uM by NCI protocol relative to control; format: functional; conditions: read-out: GI; method in brief: as §2
# T47D [8] = experiment: Induction of apoptosis in human T47D cells assessed as late apoptotic cells after 24 hrs by Annexin V-FITC/propidium iodide staining based flow cytometric analysis (reference value: 0.21 %); format: functional
# MOLT-4 = experiment: Cytotoxicity against human MOLT-4 assessed as growth inhibition at 10 uM by NCI protocol relative to control; format: functional; conditions: read-out: GI; method in brief: as §1
# IGROV-1 = experiment: Cytotoxicity against human IGROVI assessed as growth inhibition at 10 uM by NCI protocol relative to control; format: functional; conditions: read-out: GI; method in brief: as §1
# A498 = experiment: Cytotoxicity against human A498 assessed as growth inhibition at 10 uM by NCI protocol relative to control; format: functional; conditions: read-out: GI; method in brief: as §1
# 786-0 = experiment: Cytotoxicity against human 786-0 assessed as growth inhibition at 10 uM by NCI protocol relative to control; format: functional; conditions: read-out: GI; method in brief: as §1
# T47D [9] = experiment: Induction of cell cycle arrest in human T47D cells assessed as increase in accumulation at G2/M phase after 24 hrs by propidium iodide/Annexin V staining based FACScan flow cytometry(reference value: 12.79%); format: functional
# T47D [10] = experiment: Induction of cell cycle arrest in human T47D cells assessed as increase in accumulation at S phase after 24 hrs by propidium iodide/Annexin V staining based FACScan flow cytometry(reference value: 34.62%); format: functional
# MDA-MB-468 = experiment: Cytotoxicity against human MDA-MB-468 assessed as growth inhibition at 10 uM by NCI protocol relative to control; format: functional; conditions: read-out: GI; method in brief: as §1
# MDA-MB-435 = experiment: Cytotoxicity against human MDA-MB-435 assessed as growth inhibition at 10 uM by NCI protocol relative to control; format: functional, cell-based; method in brief: as §1
# CAKI-1 = experiment: Cytotoxicity against human Caki1 assessed as growth inhibition at 10 uM by NCI protocol relative to control; format: functional; conditions: read-out: GI; method in brief: as §1
smiles,measurement,setting,value
O=C(CN1CCN(c2cc(=O)[nH]c3ccc(F)cc23)CC1)Nc1nc(-c2ccccc2)cs1,inhibition of growth at 10 µM,EKVX,14.6%
same,Activity,T47D [1],41.31%
same,Activity,T47D [2],12.86%
same,inhibition of growth at 10 µM,HCT-116,16%
same,IC50,T47D [3],7.2 µM
same,Activity,T47D [4],2.31%
same,inhibition of growth at 10 µM,HOP-92,10.9%
same,inhibition of growth at 10 µM,SF-539,13.3%
same,Activity,T47D [5],43.05%
same,inhibition of growth at 10 µM,SR,21.2%
same,Activity,T47D [6],43.05%
same,inhibition of growth at 10 µM,UACC-62,14.4%
same,inhibition of growth at 10 µM,T47D [7],29.6%
same,IC50,MCF10,39.4 µM
same,inhibition of growth at 10 µM,UO-31,24.2%
same,Activity,T47D [8],27.88%
same,inhibition of growth at 10 µM,MOLT-4,13.3%
same,inhibition of growth at 10 µM,IGROV-1,16.1%
same,inhibition of growth at 10 µM,A498,27.9%
same,inhibition of growth at 10 µM,786-0,10.3%
same,Activity,T47D [9],6.3%
same,Activity,T47D [10],52.39%
same,inhibition of growth at 10 µM,MDA-MB-468,12.5%
same,growth inhibition (GI),MDA-MB-435,inactive
same,inhibition of growth at 10 µM,CAKI-1,17.4%
